Results on 22 compounds are retold here after ChEMBL document CHEMBL1123378, “Cardiotonic agents. 1. Synthesis and structure-activity relationships in a new class of 3-, 4-, and 5-pyridyl-2(1H)-quinolone derivatives” (1986).

pEC50: −log10 of the molar value.

The species entered for assay [1] is Cavia porcellus. In words: Positive inotropic activity in isolated left guinea pig atria. The following applies: read-out: ED50 (the source's name). In kind it is functional. The procedure, abridged: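 Isolated guinea pig left atria were paced electrically with square-wave pulses (2.5 Hz, 5 ms, voltage 50% above threshold) and stretched to 0.5 g resting tension. The bath was Krebs–Henseleit at 32 °C, gassed with 95% O2/5% CO2. An isoprenaline dose–response curve was run first to test each preparation. The ED50 (mol/L, dose giving 50% of maximum effect) was derived by the Ariens–Van Rossum method.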

Assay [2] is filed under the species Cavia porcellus. In words: Maximum response compared to maximum response to isoprenaline. The class given is functional. The method, boiled down: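 Electrically paced isolated guinea pig left atria (2.5 Hz, 5 ms pulses, 50% above threshold) were held in Krebs–Henseleit at 32 °C under 95% O2/5% CO2 and 0.5 g resting tension. Intrinsic activity is the compound's maximal inotropic response divided by the isoprenaline maximum, with isoprenaline set to 1. The number of experiments is given per value.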

With `Cl.Nc1cc2ccccc2nc1O`, the pEC50 in assay [1] was less than 4.11. Further, the Intrinsic activity in assay [2] is on record as 0.2.
For the compound `Cl.Oc1ccc2c(-c3ccncc3)ccc(O)c2n1`, in assay [1], the pEC50 is 4.70. Moreover, the Intrinsic activity in assay [2] turned out to be 0.24.
Taken in the same sequence, the figures for `COc1ccc(-c2ccncc2)c2ccc(O)nc12.Cl` were 4.46 and 0.75.
Regarding `Br.Oc1ccc2c(-c3cccnc3)ccc(O)c2n1`, in assay [1], the pEC50 is 5.17. In assay [2], this compound showed an Intrinsic activity of 0.62.
As for `COc1cccc2c(-c3ccncc3)cc(O)nc12.Cl`, the pEC50 in assay [1] was 4.42. For the same compound, in assay [2], the Intrinsic activity is listed as 0.45.
For `Cl.Oc1cc(-c2ccncc2)c2cccc(O)c2n1`, the pEC50 in assay [1] is 4.66. This compound gave an Intrinsic activity in assay [2] of 0.55.
Taken in the same sequence, the figures for `COc1ccc(-c2cccnc2)c2ccc(O)nc12.Cl` were 5.24 and 0.79.
The matching figures for `COc1ccc(N)c2ccc(O)nc12.Cl`: 3.63 and 0.23.
`COc1ccc(-c2cccnc2)c2c1NC(=O)CC2`: the pEC50 in assay [1] is 4.92. The compound also gave an Intrinsic activity in assay [2] of 0.56.
The matching figures for `Oc1nc2ccccc2cc1-c1cccnc1`: 3.52 and 0.08.
As for `COc1ccc(-c2cccnc2)cc1NC(=O)CC(C)=O`, the pEC50 in assay [1] was 5.08. The Intrinsic activity in assay [2] is on record as 0.51.
Taken in the same sequence, the figures for `COc1ccc(-c2ccccn2)c2c1NC(=O)CC2` were 4.66 and 0.44.
With `Oc1ccc2c(-c3cccnc3)cccc2n1`, in assay [1], the pEC50 is 5.89. The Intrinsic activity in assay [2] was found to be 0.83.
Taken in the same sequence, the figures for `COc1ccc(-c2ccncc2)c2c1NC(=O)CC2` were 4.51 and 0.75.
Regarding `COc1ccc(-c2ccccn2)c2ccc(O)nc12`, the pEC50 in assay [1] was 4.46. The compound further showed an Intrinsic activity in assay [2] of 0.62.
`CCO/C=C\C(=O)Nc1cc(-c2cccnc2)ccc1Cl` gave an Intrinsic activity in assay [2] of 0.28.
Consider `CCO/C=C\C(=O)Nc1cccc(-c2cccnc2)c1`, for which, in assay [2], the Intrinsic activity was 0.42.
In turn, `CCO/C=C\C(=O)Nc1cccc(-c2ccccn2)c1` registered an Intrinsic activity in assay [2] of 0.33.
Still for that read-out and setting: the value for `CCO/C=C\C(=O)Nc1cc(-c2cccnc2)ccc1OC` was 0.54.
Take `CC(C)NCC(O)c1ccc(O)c(O)c1` (centres undefined) [ISOPROTERENOL]: in assay [2], the Intrinsic activity came out at 1.
Regarding `Cc1[nH]c(=O)c(C#N)cc1-c1ccncc1` [MILRINONE], in assay [1], the pEC50 was 4.85. Moreover, in assay [2], the Intrinsic activity was 0.67.
Taken in the same sequence, the figures for `COc1cc([S+](C)[O-])ccc1-c1nc2cccnc2[nH]1` (centres undefined) [SULMAZOLE] were 4.92 and 0.85.
